The values that follow come from ChEMBL document CHEMBL3616369, “N-O-Isopropyl Sulfonamido-Based Hydroxamates as Matrix Metalloproteinase Inhibitors: Hit Selection and in Vivo Antiangiogenic Activity” (J Med Chem, 2015).

For one data set, the species on record is Mus musculus. Briefly: Antiangiogenic activity in C57/BL6 mouse matrigel sponge assay model assessed as reduction of VEGF-A, TNFalpha and heparin-induced number of CD45-/CD31+ cells treated in plugs by flow cytometry. Type of data set: functional, organism-based. In outline: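 Matrigel (0.6 mL final) with VTH mix (VEGF-A 100 ng/mL, TNF-α 2 ng/mL, heparin 25 UI/mL), with or without inhibitor at 0.1-1-10 µM, injected s.c. into flanks of male C57/BL6 mice; some groups also given 0.1-1-10 µM i.p. at day 0; 8 mice/group. Plugs recovered after four days. Read-outs: hemoglobin by Drabkin reagent; collagenase IV digest, flow cytometry for CD31+ cells within CD45−CD3− gate. Mean ± SEM.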

Data set [1] has as its system HUVEC. The data set can be described thus: Inhibition of PMA-stimulated MMP2 protein expression in human HUVEC after 24 hrs by Western blot analysis relative to control. In kind it is functional. The procedure, abridged:
(§1)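 HUVEC (2x10^6) seeded, attached one day, starved 6 h in serum-free medium with 2% BSA. Pre-treated 3 h with 30 nM PMA, then exposed to inhibitor (10 µM) or DMSO vehicle for 24 h. Conditioned media and cell proteins collected. Equal protein on 10% SDS-PAGE, PVDF blot, milk block, anti-MMP-2, MMP-9 and β-actin antibodies, HRP/ECL detection.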
Background: Immunoblotting shows a protein as a band on a membrane.

The subject of data set [2] is HUVEC. The data set can be described thus: Inhibition of FBS-induced cell morphogenesis in human HUVEC after 6 hrs by matrigel assay. Type of data set: functional, cell-based. The procedure, abridged:
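Matrigel (10 mg/mL) polymerized 1 h at 37 °C. HUVEC (50x10^4/well) in complete medium with 10% FBS, with or without inhibitor at various concentrations, layered on top. After 6 h, capillary-like organization imaged by inverted microscope; mesh number counted as tubulogenic efficiency.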

The target of data set [3] is Matrix metalloproteinase-9 (Homo sapiens, UniProt P14780). The data set can be described thus: Inhibition of MMP9 gelatinase activity in human HUVEC at 0.001 uM by gel zymography. The procedure, abridged:
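Gelatin zymography on 10% polyacrylamide gels with 0.1% gelatin and SDS, samples unheated. Gels renatured 30 min at room temperature. Either untreated-HUVEC conditioned medium run and gel lane slices developed overnight at 37 °C in developing buffer containing inhibitor, or medium from inhibitor-treated HUVEC developed overnight without inhibitor. Coomassie stained; bands quantified by densitometry.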

Data set [4] relates to HUVEC. Briefly: Inhibition of FBS-induced cell invasion in human HUVEC after overnight incubation using modified Boyden chambers. Type of data set: functional, cell-based. In outline:
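Modified Boyden chamber. HUVEC (5x10^4), PBS-washed, in serum-free medium with or without inhibitor in upper compartment; 10% FBS or serum-free medium below. 8 µm polycarbonate filters coated with collagen 50 µg/mL (migration, 6 h) or matrigel 1 mg/mL (invasion, overnight). Cells on lower surface ethanol-fixed, stained, counted blind in eight fields. Three experiments in duplicate; one-way ANOVA.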

Data set [5] is described as follows: Induction of apoptosis in human HUVEC assessed as cell viability at 0.001 to 10 uM after 18 hrs using Annexin-V and 7-amino-actinomycin-D staining by flow fluorocytometry analysis. To be noted: HUVEC cells, read-out: Activity. In kind it is cell-based. The procedure, abridged:
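HUVEC (1x10^5) plated in six-well plates, adhered overnight. Treated in growth medium with inhibitor (10 nM–10 µM) or hydrogen peroxide (100–200 µM) overnight. Stained 15 min at room temperature in the dark with FITC-Annexin V and 7-AAD in HEPES/NaCl/CaCl2 binding buffer pH 7.4. Analysed by flow cytometry.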

Data set [6] has as its system HUVEC. The data set can be described thus: Cytotoxicity against human HUVEC assessed as reduction of cell growth at 0.001 to 10 uM after 24 to 96 hrs by MTT assay. In kind it is cell-based. The following applies: in the assay text read “0.01 to 10 uM” for “0.001 to 10 uM”. In outline: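 HUVEC (passages 3–6) seeded at 1000/well in complete medium. After adhesion, fresh medium with or without inhibitor, 10 nM–10 µM. Incubated 24, 48, 72 and 96 h; MTT absorbance read at 570 nm.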

In data set [7] the target is 72 kDa type IV collagenase (Homo sapiens, UniProt P08253). The data set can be described thus: Inhibition of MMP2 in HUVEC assessed as suppression of protein release at 10 uM after 24 hrs by Western blot analysis. In outline:
as §1

The structures appear in SMILES notation. Active and inactive are the calls of the source. No cut-off for these calls is given here.

Chain of 72 kDa type IV collagenase (P08253 110-660 limits assumed): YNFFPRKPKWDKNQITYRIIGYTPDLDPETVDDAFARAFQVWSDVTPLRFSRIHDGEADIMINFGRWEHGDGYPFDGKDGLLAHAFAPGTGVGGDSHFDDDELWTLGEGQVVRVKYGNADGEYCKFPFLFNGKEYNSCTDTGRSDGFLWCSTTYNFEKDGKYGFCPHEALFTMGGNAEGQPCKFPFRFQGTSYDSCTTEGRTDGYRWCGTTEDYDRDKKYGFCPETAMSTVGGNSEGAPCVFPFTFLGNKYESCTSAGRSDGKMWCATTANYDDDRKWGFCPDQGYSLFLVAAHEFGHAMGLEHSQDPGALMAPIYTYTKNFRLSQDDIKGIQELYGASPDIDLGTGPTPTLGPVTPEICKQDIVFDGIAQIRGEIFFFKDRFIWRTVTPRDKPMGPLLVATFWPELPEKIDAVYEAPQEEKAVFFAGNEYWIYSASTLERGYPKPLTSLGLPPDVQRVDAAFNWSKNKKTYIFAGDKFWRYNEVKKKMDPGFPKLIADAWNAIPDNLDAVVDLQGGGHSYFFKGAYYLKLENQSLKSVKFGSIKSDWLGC
Chain of Matrix metalloproteinase-9 (P14780 whole entry): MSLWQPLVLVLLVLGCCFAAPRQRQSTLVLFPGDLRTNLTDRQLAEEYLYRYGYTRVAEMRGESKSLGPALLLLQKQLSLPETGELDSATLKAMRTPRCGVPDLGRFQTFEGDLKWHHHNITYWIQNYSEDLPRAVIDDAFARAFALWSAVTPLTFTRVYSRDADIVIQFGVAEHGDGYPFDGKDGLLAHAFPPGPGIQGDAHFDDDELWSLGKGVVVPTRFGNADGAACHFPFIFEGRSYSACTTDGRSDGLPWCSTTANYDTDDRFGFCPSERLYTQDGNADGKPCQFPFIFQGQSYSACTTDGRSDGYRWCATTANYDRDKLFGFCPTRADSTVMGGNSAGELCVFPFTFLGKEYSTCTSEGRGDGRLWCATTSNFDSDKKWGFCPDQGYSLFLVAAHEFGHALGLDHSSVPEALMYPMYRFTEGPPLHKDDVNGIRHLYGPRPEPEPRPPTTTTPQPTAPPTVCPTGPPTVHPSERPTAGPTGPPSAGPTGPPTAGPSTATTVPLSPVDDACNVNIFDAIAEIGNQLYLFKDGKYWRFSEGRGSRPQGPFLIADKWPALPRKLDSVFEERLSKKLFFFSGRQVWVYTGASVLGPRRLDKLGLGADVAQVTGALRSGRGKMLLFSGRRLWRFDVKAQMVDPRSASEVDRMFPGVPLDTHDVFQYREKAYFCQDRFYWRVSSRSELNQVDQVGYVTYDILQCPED

For `COc1ccc(-c2ccc(S(=O)(=O)N(OC(C)C)[C@H](CCN3C(=O)c4ccccc4C3=O)C(=O)NO)cc2)cc1`, the inhibition result in the data set listed under Mus musculus, with HUVEC [2] and in the data set with HUVEC [4] was “Dose-dependent effect” throughout. Further, in the data set with HUVEC [1], the “fold change (FC)” value is listed as 0.6. The inhibition entry in data set [3] and in data set [7] was “Active” each time. Besides, the viability at 18 h, up to 10 µM in data set [5] was 85%. The Activity entry with HUVEC [6] was “Non-toxic”.
